Experimental data reported in ChEMBL document CHEMBL1122506, “Cardiac-slowing amidines containing the 3-thioindone group. Potential antianginal agents” (1983).

Legend:
[1] = species: Canis familiaris; experiment: Cardiac slowing index was measured for potency and efficacy; type: functional, Canis lupus familiaris
Method in brief: (§1)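 Triazine tachycardia in conscious dogs: carotid artery and jugular vein catheterized with heparinized saline; 18 h after surgery, triazine vasodilator U20388 12 mg/kg po; about 1 h later, dog in sling with arterial pressure and ECG monitored. Test agent infused iv at 0.8 (mg/kg)/min to 30 mg/kg total. D50 = dose giving 50% of maximal slowing in that animal; ΔHR50 = heart-rate change at D50; CS index = %ΔHR50/D50.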

[2] = test system: Canis familiaris; experiment: Dose required to achieve 50 % of maximal cardiac slowing in triazine tachycardia test in conscious dog; type: functional, Canis lupus familiaris; method in brief: as §1
[3] = species: Canis familiaris; experiment: Relative activity (fraction of the most active compound 24) was determined; type: functional, Canis lupus familiaris
[4] = test system: Canis familiaris; experiment: Change in heart rate at the above D50 dose in conscious dogs; type: functional, Canis lupus familiaris; method in brief: as §1
[5] = species: Canis familiaris; experiment: Percent decrease from initial heart rate (percent delta HR50/HR0 x 100) in dogs; type: functional, Canis lupus familiaris; method in brief: as §1
[6] = test system: Canis familiaris; experiment: Myocardial depression in anesthetized, ganglion-blocked dog; Moderate activity.
[7] = test system: Canis familiaris; experiment: Evaluated for the myocardial depression rating which is barely observable for the given compound in anesthetized, ganglion-blocked dog
[8] = test system: Canis familiaris; experiment: Evaluated for the myocardial depression rating which is none for the given compound in anesthetized, ganglion-blocked dog
[9] = test system: Canis familiaris; experiment: Evaluated for the myocardial depression rating which is severe for the given compound in anesthetized, ganglion-blocked dog
[10] = test system: Canis familiaris; experiment: Evaluated for the heart rate at dose 2.5 mg/kg in 4 animals by glucagon-induced tachycardia test; type: functional, Canis lupus familiaris
[11] = test system: Canis familiaris; experiment: Evaluated for the heart rate at dose 2.5 mg/kg in 4 animals by poldine tachycardia test; type: functional, Canis lupus familiaris
Method in brief: (§2)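 Poldine tachycardia: dogs prepared surgically as in the triazine method; poldine methyl sulfate 0.5 mg/kg iv, then 30 min later test agent in increasing doses (0.5/1.0/2.5 mg/kg) at 30-min intervals; read-out is the maximum percent decrease in heart rate at each dose.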

[12] = test system: Canis familiaris; experiment: Evaluated for the heart rate at dose 0.5 mg/kg in 4 animals by poldine tachycardia test; type: functional, Canis lupus familiaris; method in brief: as §2
[13] = test system: Canis familiaris; experiment: Evaluated for the heart rate at dose 1.0 mg/kg in 4 animals by aminophylline-induced sinus tachycardia test; type: functional, Canis lupus familiaris
[14] = test system: Canis familiaris; experiment: Evaluated for the heart rate at dose 1.0 mg/kg in 4 animals by glucagon-induced tachycardia test; type: functional, Canis lupus familiaris
[15] = test system: Canis familiaris; experiment: Evaluated for the heart rate at dose 5.0 mg/kg in 4 animals by aminophylline-induced sinus tachycardia test; type: functional, Canis lupus familiaris
[16] = test system: Canis familiaris; experiment: Evaluated for the heart rate at dose 2.5 mg/kg in 4 animals by aminophylline-induced sinus tachycardia test; type: functional, Canis lupus familiaris
[17] = test system: Canis familiaris; experiment: Evaluated for the heart rate at dose 1.0 mg/kg in 4 animals by poldine tachycardia test; type: functional, Canis lupus familiaris; method in brief: as §2
[18] = test system: Canis familiaris; experiment: Myocardial depression rating in anesthetized, ganglion-blocked dog; Weak activity.
[19] = test system: Canis familiaris; experiment: Evaluated for the heart rate at dose 5.0 mg/kg in 4 animals by glucagon-induced tachycardia test; type: functional, Canis lupus familiaris
[20] = test system: Canis familiaris; experiment: Evaluated for the heart rate at dose 2.5 mg/kg in 6 animals by aminophylline-induced sinus tachycardia test; type: functional, Canis lupus familiaris
[21] = test system: Canis familiaris; experiment: Evaluated for the heart rate at dose 5.0 mg/kg in 6 animals by aminophylline-induced sinus tachycardia test; type: functional, Canis lupus familiaris
[22] = test system: Canis familiaris; experiment: Evaluated for the heart rate at dose 1.0 mg/kg in 6 animals by aminophylline-induced sinus tachycardia test; type: functional, Canis lupus familiaris

SMILES | CS index [1] | D50 [2] [mg/kg] | Relative activity [3] | Delta HR50 [4] [beats min-1] | Delta HR50 [5] [%] | MD [6] | other results
COCCn1cc(SCC/N=C2\CCCN2C)c2ccccc21 | 11.7 | 1.5 | 0.37 | -33 | 17.6 | 2.5 | –
CCn1cc(SCCCC/N=C2\CCCN2C)c2ccccc21 | 22.8 | 0.7 | 0.71 | -33 | 16 | 3.5 | –
CCCn1cc(SCC/N=C2\CCCN2C)c2ccccc21 | 16.1 | 1.7 | 0.5 | -60 | 27.4 | – | MD [7]: 1
CCn1cc(CC/N=C2/CCCN2C)c2ccccc21 | 25.2 | 0.8 | 0.79 | -48 | 20.2 | – | MD [8]: 0
CCCc1[nH]c2ccccc2c1SCC/N=C1\CCCN1C | 3.7 | 7.9 | 0.11 | -62 | 29 | – | MD [9]: 4
Cc1[nH]c2ccccc2c1SCC/N=C1\CCCCN1C | 7.1 | 2 | 0.22 | -24 | 14.3 | 3 | –
CC(C)n1cc(SCC/N=C2\CCCN2C)c2ccccc21 | 19.1 | 1 | 0.6 | -31 | 19.1 | – | Max decrease in heart rate [10]: 39%; Max decrease in heart rate [11]: 55%; Max decrease in heart rate [12]: 15%; Max decrease in heart rate [13]: 16%; Max decrease in heart rate [14]: 23%; Max decrease in heart rate [15]: 47%; Max decrease in heart rate [16]: 33%; Max decrease in heart rate [17]: 38%; MD [18]: 2
Cc1[nH]c2ccc(Cl)cc2c1SCC/N=C1\CCCN1C | 7.5 | 2.3 | 0.23 | -33 | 17.2 | 3 | –
CN1CCN=C1NCCCCSc1c[nH]c2ccccc12 | 0.8 | 12.6 | 0.03 | -27 | 10.5 | – | MD [8]: 0
CCCc1[nH]c2ccccc2c1SCCNC1=NCCN1C | 6.3 | 2.1 | 0.2 | -27 | 13.2 | – | MD [9]: 4
Cc1c(SCC/N=C2\CCCN2C)c2ccccc2n1C | 13.9 | 0.9 | 0.43 | -21 | 12.5 | 3.5 | –
CN1CCCC1=NCCCCc1c[nH]c2ccccc12 | 3.1 | 6.1 | 0.11 | -50 | 19 | – | MD [8]: 0
CN1CCC/C1=N\CCSc1c[nH]c2ccccc12 | 8.2 | 2.5 | 0.26 | -40 | 20.4 | 3 | Max decrease in heart rate [10]: 20%; Max decrease in heart rate [11]: 33%; Max decrease in heart rate [12]: 9%; Max decrease in heart rate [13]: 10%; Max decrease in heart rate [14]: 6%; Max decrease in heart rate [15]: 39%; Max decrease in heart rate [19]: 28%; Max decrease in heart rate [16]: 22%; Max decrease in heart rate [17]: 22%
CN1CCC/C1=N\CCC1CNc2ccccc21 (stereo not given) | 3.5 | 3.5 | 0.13 | -27 | 12.2 | – | MD [7]: 1
CN1CCC/C1=N\CCSc1cn(C)c2ccccc12 | 16.8 | 1.2 | 0.52 | -30 | 20.2 | – | Max decrease in heart rate [10]: 34%; Max decrease in heart rate [11]: 47%; Max decrease in heart rate [12]: 24%; Max decrease in heart rate [14]: 13%; Max decrease in heart rate [20]: 32%; Max decrease in heart rate [19]: 53%; Max decrease in heart rate [21]: 39%; Max decrease in heart rate [22]: 22%; Max decrease in heart rate [17]: 33%; MD [18]: 2
COc1ccc(CC/N=C2/CCCN2C)cc1OC [MIXIDINE] | 5.9 | 3.3 | 0.18 | -34 | 19.6 | – | Max decrease in heart rate [10]: 16%; Max decrease in heart rate [11]: 35%; Max decrease in heart rate [12]: 12%; Max decrease in heart rate [20]: 25%; Max decrease in heart rate [19]: 28%; Max decrease in heart rate [21]: 33%; Max decrease in heart rate [22]: 6%; Max decrease in heart rate [17]: 24%; MD [7]: 1
